Screening data as filed in PubChem.
Rows were chosen to be rich in hits. Some 3.8% of all compounds tested hit in one or more screens of this group.
KCNK3 inh: human KCNK3 channel inhibitors, primary screen, CHO cells, FluxOR thallium flux, B-score; FluxOR fluorescence; stronger effect = lower value; B-score at 10 µM; actives 0.84% (n = 340,000);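 active means B-score under library mean minus 4 SD, starting fluorescence ratio at most library mean plus 5 SD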;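 further: more negative B-score means stronger inhibition of thallium flux through KCNK3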
KCNK9 block: KCNK9 potassium channel inhibitors, primary screen, HEK293 cells, thallium flux. Potassium channel subfamily K member 9 (Homo sapiens), Q9NPC2. FluxOR thallium flux fluorescence; stronger effect = lower value. B-score at 10 µM. actives 1.2% (n = 310,000). AID 488922, 2010;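 active means ratio B-score over 3 SD below the library mean, with starting fluorescence within 5 SD of its mean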;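 further: negative B-score means less thallium flux so channel inhibition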
KCNQ1 act: potentiators or activators of KCNQ1 channel, primary screen, cell-based, thallium flux, high-throughput | Potassium voltage-gated channel subfamily KQT member 1 (Homo sapiens), P51787 | CHO-K1 KCNQ1, thallium flux FluxOR fluorescence; stronger effect = higher value | B-score at 10 µM | actives 0.35% (n = 310,000);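 active means fluorescence ratio B-score, a plate-corrected score, at least three library SD, with initial intensity B-score within 5 SD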
Target sequence (P51787 whole entry, looked up): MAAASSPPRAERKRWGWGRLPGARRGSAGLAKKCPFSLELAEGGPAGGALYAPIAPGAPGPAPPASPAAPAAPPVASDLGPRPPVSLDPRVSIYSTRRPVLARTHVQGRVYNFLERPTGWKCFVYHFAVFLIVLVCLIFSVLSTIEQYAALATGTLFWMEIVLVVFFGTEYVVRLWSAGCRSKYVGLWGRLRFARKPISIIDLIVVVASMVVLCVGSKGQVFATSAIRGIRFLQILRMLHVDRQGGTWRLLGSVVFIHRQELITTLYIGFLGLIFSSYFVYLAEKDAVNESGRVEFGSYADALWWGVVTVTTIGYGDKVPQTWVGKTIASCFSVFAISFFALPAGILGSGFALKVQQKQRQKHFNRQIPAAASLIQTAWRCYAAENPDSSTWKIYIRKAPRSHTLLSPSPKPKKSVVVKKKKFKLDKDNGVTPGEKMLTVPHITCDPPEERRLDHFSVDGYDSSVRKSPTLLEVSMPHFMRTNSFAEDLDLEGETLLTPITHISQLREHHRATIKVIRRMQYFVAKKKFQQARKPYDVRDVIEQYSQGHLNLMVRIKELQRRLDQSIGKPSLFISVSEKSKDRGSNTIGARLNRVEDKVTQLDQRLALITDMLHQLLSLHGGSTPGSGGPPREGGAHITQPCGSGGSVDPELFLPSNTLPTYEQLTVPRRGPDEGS
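assay system = KCNQ1-transfected CHO-K1 cells | medium = assay buffer with matched DMSO | probe or stimulus = depolarizing K+/Tl+ stimulus, K2SO4 and Tl2SO4 each 12.5 mM in 5x stock | dosing = single dose | incubation = dye 90 min, compound 20 min, room temperature | detection = kinetic FluxOR fluorescence, 10 s baseline plus 110 s post-stimulus | evaluation = ratio B score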
KCNQ1 block: inhibitors of human KCNQ1 channel, primary screen, cell-based, thallium flux, high-throughput. Potassium voltage-gated channel subfamily KQT member 1 (Homo sapiens), P51787. B-score at 10 µM. actives 1.3% (n = 310,000). CHO-K1 KCNQ1, FluxOR thallium flux fluorescence; stronger effect = higher value;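 active means compounds whose thallium flux B-score, printed positive for inhibition, exceeds three library SD while starting fluorescence stays within three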;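 further: channel opened by potassium depolarization with thallium stimulus after 20 min compound exposure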
Kir21 block: inhibitors of mouse Kir2.1 inward-rectifier potassium channel; Inward rectifier potassium channel 2 (Mus musculus), P35561; HEK293-Kir2.1, FluxOR thallium flux fluorescence; stronger effect = lower value; B-score at 10 µM; actives 0.85% (n = 310,000); AID 1672, 2009;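 active means fluorescence ratio B-score at or below minus 3 SD of library scores, with starting-brightness B-score within 2 SD, cut at about -4.2 in these data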;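 further: channel flux triggered by added potassium and thallium sulfate stimulus; B-score of peak minus minimum fluorescence over baseline after thallium stimulus; more negative B-score means stronger Kir2.1 block with less thallium influx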
hERG protect: hERG rescue from dofetilide block, primary screen, cell-based, CHO-hERG, FluxOR thallium flux, dofetilide IC70; activation (rescue from dofetilide block), less the hit threshold, % at 10 µM; Voltage-gated inwardly rectifying potassium channel KCNH2 (Homo sapiens), Q12809; AID 1511, 2009; dofetilide IC70 present; actives 0.51% (n = 310,000);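 active means activation above the mean of controls blocked by dofetilide plus 5 SD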;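 further: thallium influx through hERG after potassium depolarization seen as dye fluorescence rise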
KCNK9 inh conf: KCNK9 potassium channel inhibitors, confirmation, HEK293 cells, thallium flux, duplicate. shares compounds with KCNK9 block. FluxOR thallium flux fluorescence. inhibition, % at 10 µM. actives 43% (n = 4,900). AID 492992, 2010;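 active means thallium signal inhibited by more than 5 SD of the compound-free buffer control wells, on both duplicate plates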;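 further: 0% = assay buffer control wells without compound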
Kir2-1 spec: mouse Kir2.1 channel inhibition, confirmation, selectivity assay for KCNK9 modulator project, cell-based, HEK293, thallium flux | AID 492993, 2010 | actives 4% (n = 4,900) | inhibition, % at 10 µM | shares compounds with KCNK9 block | Kir2.1 cells, FluxOR thallium flux fluorescence;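 active means thallium signal drop more than 5 SD beyond the mean of the no-compound control wells, seen in both duplicate plates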;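 further: signal is fluorescence rise after thallium addition divided by baseline fluorescence; plate controls were assay buffer only for no effect and full block by chlorpromazine control for full effect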
KCNK9 uninduced: thallium flux in non-induced HEK293 cells, confirmation, counter-screen for KCNK9 inhibitor project, cell-based, second counter screen, non-induced KCNK9-HEK293 | shares compounds with KCNK9 block | FluxOR thallium flux | inhibition, % at 10 µM | actives 40% (n = 4,900);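 active means thallium signal drop beyond 5 SD of the untreated control mean, on both duplicate plates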;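 further: plate controls were buffer only IC0 wells for no effect and SID17386958 at its maximal inhibitory level for full effect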
KCNK3 confirm: retest of human KCNK3 channel inhibitors, confirmation, CHO cells, FluxOR thallium flux, triplicate. shares compounds with KCNK3 inh. AID 651638, 2012. ratio percent of control, % at 10 µM. actives 99% (n = 2,400). FluxOR fluorescence; 0% buffer, 100% carvedilol maximal block;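 active means ratio percent of control, averaged over triplicates, above buffer control mean plus 5 SD, cut at about 64% in these data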;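 further: ratio is the fluorescence rise from min to max over baseline after thallium stimulus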
KCNK3 uninduced: thallium flux inhibition in non-induced cells, primary screen, counter-screen for KCNK3 inhibitor project, cell-based, non-induced KCNK3 line, FluxOR thallium, triplicate | shares compounds with KCNK3 inh | non-induced KCNK3 parental cells; stronger effect = lower value | thallium flux ratio (lower = more inhibition) at 10 µM | actives 40% (n = 2,400);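 active means thallium flux ratio, averaged over three wells, more than 5 SD below the buffer control mean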;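 further: host cells are CHO cells without KCNK3 induction; ratio is peak minus trough fluorescence over baseline then normalized to buffer controls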
Starred values were filed as active, the others as inactive; i = inactive; . = not tested or not shown.

SMILES	KCNK3 inh	KCNK9 block	KCNQ1 act	KCNQ1 block	Kir21 block	hERG protect	KCNK9 inh conf	Kir2-1 spec	KCNK9 uninduced	KCNK3 confirm	KCNK3 uninduced
CSc1nc(Oc2ccc3ccccc3c2)c2sccc2n1	-9*	-10*	i	i	1.2	-5	41%*	i	32%*	98*	i
CCn1c2c(c3cc(OCC(C)C)ccc31)CCCC2=O	i	i	i	i	0.9	-3	i	i	i	.	.
CC(C)(C)n1nnnc1C(c1ccccn1)N(Cc1ccccc1)Cc1ccc(Cl)cc1 (configuration not stated)	-9.2*	-16*	i	i	0.96	0	60%*	i	46%*	100*	0.15*
COC(=O)c1sccc1NC(=S)N1CCCCC1C (configuration not stated)	i	i	i	i	0.04	-14	i	i	i	.	.
Cc1c(Cl)cccc1-n1nnnc1-c1cccs1	-11*	-9.3*	i	i	-0.66	-10	44%*	i	32%*	108*	i
CCCCNC(=O)CSc1nc2cc3c(cc2c(=O)n1Cc1ccco1)OCO3	i	i	i	i	-1.4	-12	.	.	.	.	.
Cc1sc(NC(=O)c2ccco2)c(CN2CCN(c3ccccc3)CC2)c1C	i	-9.9*	i	i	-0.06	-15	35%*	i	35%*	113*	i
COc1ccc([N+](=O)[O-])cc1NC(=O)C(C)Sc1ccccc1 (configuration not stated)	i	i	i	i	-0.09	-6	.	.	.	.	.
CCOc1cc2[nH]c(=S)n(CC3CCCO3)c(=O)c2cc1OCC (configuration not stated)	i	i	i	i	0.06	-5	.	.	.	.	.
NS(=O)(=O)c1ccc(CCNC(=S)NC(=O)c2ccccc2Br)cc1	i	.	.	.	.	.	.	.	.	.	.
N#Cc1c(N2CCN(C(=O)c3ccccc3)CC2)nc(-c2ccccc2)c2c1CCCC2	i	i	i	i	1.3	-7	i	i	i	.	.
CCOC(=O)c1nnc(-c2ccccc2)nc1NCc1ccc(Cl)cc1	-9.7*	-10*	i	i	-0.27	-10	38%*	i	43%*	97*	0.14*
CC1(C)CC(=O)C(C=Nc2cccc(/N=C/C3=C(O)CC(C)(C)CC3=O)n2)=C(O)C1	.	i	i	i	1.5	2	.	.	.	.	.
Cc1cccc(C)c1NC(=S)Nc1ccc(Cl)c(Cl)c1	-12*	-9.1*	i	8*	-0.49	-14	48%*	i	i	86*	0.14*
